Results as given in ChEMBL document CHEMBL1158591, “Discovery of 2-chloro-N-((4,4-difluoro-1-hydroxycyclohexyl)methyl)-5-(5-fluoropyrimidin-2-yl)benzamide as a potent and CNS penetrable P2X7 receptor antagonist” (Bioorg Med Chem Lett, 2010).

Columns and labels:
Assay type in all cases: ADME, organism-based
Rattus norvegicus = experiment: Volume of distribution at steady state in Sprague-Dawley rat at 1 mg/kg, iv and po; parameters: dose 1 mg/kg; conditions: in vivo
In short: (§1)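 Male Sprague Dawley rats, IV/PO crossover pharmacokinetics, dosed at 1 mpk by each route.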

[1] = Oral bioavailability in Sprague-Dawley rat at 1 mg/kg, po; conditions: in vivo; in short: as §1
[2] = Ratio of drug level in brain to plasma in iv dosed Sprague-Dawley rat; conditions: brain and plasma
In short: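 Male Sprague Dawley rats given a steady-state IV infusion. Ratio is compound concentration in brain over that in plasma.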

Vdss (Rattus norvegicus) | bioavailability [1] | Kp [2] | Structure (SMILES)
1.3 L/kg | 84% | 1.3 | O=C(NCC1(O)CCC(F)(F)CC1)c1cc(-c2ncc(F)cn2)ccc1Cl
0.9 L/kg | 35% | 0.7 | O=C(NCC1(O)CCCCCC1)c1cc(-c2ncc(F)cn2)ccc1Cl
